AHR act: activators of human aryl hydrocarbon receptor; P35869; AHR-responsive luciferase reporter cells, luminescence; activation, % at 5 µM; actives 2.5% (n = 320,000); AID 2796; in the data active means activation above about 47%;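 further: 0% = vehicle wells and 100% = reference agonist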
procasp3 activ: activates human procaspase-3; P42574; recombinant procaspase-3 D3A, Ac-DEVD-pNA absorbance 405 nm; activation, % at 8.5 µM; actives 0.11% (n = 330,000); AID 463141;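 active means activation above the mean of all tested compounds plus 3 SD, cut at about 21% in these data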;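 further: 0% = DMSO alone and 100% = DMSO wells spiked with extra 5 µM PC-3 D3A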
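System: Procaspase-3 D3A mutant. Medium: Zinc-free 300 mM NaCl, 50 mM HEPES, 0.01% Triton X-100. Schedule: 1 h preincubation plus 2 h reaction at 25 °C. Measured by: 405 nm absorbance of p-nitroaniline, reads at 0 and 120 min. Read-out: percent activation relative to control range.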
proCasp7 act: counter-screen for procaspase-3 activators: activators of human procaspase-7; actives 0.093% (n = 330,000); activation, % at 8.5 µM; recombinant procaspase-7, Ac-DEVD-pNA absorbance 405 nm; D23A/D198A/D206A triple mutant, cannot self-cleave; scale: DMSO 0, 5 µM enzyme 100; P55210; AID 463210;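 active means percent activation above the screen-wide mean plus 3 SD, cut at about 25% in these data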
Target sequence (P55210 whole entry D23A/D198A/D206A): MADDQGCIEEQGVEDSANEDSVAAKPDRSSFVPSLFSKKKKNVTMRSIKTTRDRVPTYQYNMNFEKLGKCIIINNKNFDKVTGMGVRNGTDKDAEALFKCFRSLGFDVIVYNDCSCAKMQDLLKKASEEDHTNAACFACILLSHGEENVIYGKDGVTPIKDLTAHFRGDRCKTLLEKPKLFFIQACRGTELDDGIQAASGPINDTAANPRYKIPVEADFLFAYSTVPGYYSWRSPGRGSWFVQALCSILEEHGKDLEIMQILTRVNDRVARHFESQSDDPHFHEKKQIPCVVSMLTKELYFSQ
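Test system: Procaspase-7 triple mutant (PC-7 D3A). Also added: Ac-DEVD-pNA substrate, 400 µM as added. Schedule: 1 h enzyme–compound preincubation and 2 h substrate reaction, both 25 °C. Signal: p-Nitroaniline absorbance at 405 nm, read at 0 and 120 min. Control set: low DMSO alone, high DMSO plus 5 µM PC-7.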
PolyA inhibitor: blocks polyadenylation in yeast reporter cells. S. cerevisiae SKY197-pL101 polyadenylation reporter, beta-gal luminescence; efflux-impaired pdr1/pdr3 knockout yeast; score 100 = 6 SD above DMSO. activity score, % at 12 µM. actives 0.02% (n = 300,000). AID 1875;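 active means lowest replicate activity score at least 50, where 100 means six control SD above control mean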;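 further: yeast exposed to compound for 9 h at 30 °C; higher score means more reporter readthrough which indicates perturbed polyadenylation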
Starred values were filed as active, the others as inactive; x = not tested or not shown. A selection: hits, their analogues and other compounds. The true share with any hit is near 2.6%.

SMILES	AHR act	procasp3 activ	proCasp7 act	PolyA inhibitor
CCN(C(=O)COC(=O)c1nccnc1N)c1cccc2ccccc12	-1	0	8	x
C(#Cc1c(-c2ccsc2)sc2ccccc12)c1ccsc1	72*	4	-9	x
CCCc1cc(C(=O)Nc2ccc(F)c(Cl)c2)no1	-7	-4	-1	22
C=CCc1cccc(CNc2ccc(Br)cc2)c1O	71*	0	6	3
COCC(=O)Nc1c(C(=O)Nc2cccc(OC)c2)oc2ccccc12	70*	1	-6	-26
Fc1ccc(CSc2ccc(-c3ccc4c(c3)OCO4)nn2)cc1	1	2	5	5
Cn1c(-c2ncc(F)cc2F)cc2onc(-c3c(F)cccc3Cl)c2c1=O	50*	2	7	x
O=C(Nc1cc(C(F)(F)F)ccc1Cl)c1ccc(NC(=O)C(F)(F)F)cc1	75*	-7	-4	-36
O=C(O)c1ccccc1-n1c2ccccc2c2ccccc21	1	8	6	-11
CNC(=O)/C(C#N)=C/c1c(N2CCN(c3ccccc3)CC2)nc2c(C)cccn2c1=O	49*	-1	-1	1
CCCCNC(=O)c1cc2c(=O)n3cccc(C)c3nc2s1	0	3	8	6
O=C(N/N=C\c1c(O)ccc2ccccc12)c1cncc(Br)c1	67*	-1	-14	-22
COc1ccc(NC(=O)c2ccco2)cc1NC(=O)c1ccc(Br)o1	58*	0	12	12
Cn1c(=O)cc(SCC(=O)Nc2ccccn2)c2ccccc21	62*	5	15	6
COc1ccc(N(CC(=O)Nc2ccc3c(c2)OCO3)S(=O)(=O)c2ccccc2)c(OC)c1	63*	8	4	4
Cc1ccc(-n2cc(CNCC3CC(=O)N(C4CC4)C3)c(-c3cccc(C)c3)n2)cc1 (stereo not drawn)	-5	-2	5	-6
COCCCN1C(=O)C(=O)/C(=C(/O)c2ccc(S(=O)(=O)N3CCOCC3)cc2)C1c1ccc(C(C)C)cc1 (stereo not drawn)	1	8	2	-22
O=C(CCCn1c(=O)oc2ccccc21)NNC(=O)COc1ccc(F)cc1	3	6	1	x
O=C(N/N=C/c1cccs1)c1cc(-c2cccc3ccccc23)n[nH]1	48*	7	3	3
Cc1cccc(-c2nc3cc(NC(=O)C4CCCO4)ccc3o2)c1 (stereo not drawn)	2	-2	22	2
CCCCC(=O)Nc1ccc(Br)cn1	1	0	-1	1
Cn1ccnc1SCC(=O)c1c[nH]c2ccccc12	70*	-10	3	13
COC(=O)N/N=C/c1cn(Cc2c(Cl)cccc2Cl)c2ccccc12	64*	-9	6	-12
CCOC(=O)c1c(C)[nH]c(C)c1C(=O)CSc1nc2ccccc2n1CC	29	3	-5	0
O=c1[nH]c(CSc2nnc3ccccn23)nc2ccccc12	15	5	9	10
SMILES	AHR act	procasp3 activ	proCasp7 act	PolyA inhibitor
CC(=O)Nc1nc(-c2ccc3c(c2)OCO3)cs1	42	-3	3	-6
Cc1cc(OCCCCCn2ccnc2)cc(C)c1Cl	55*	4	0	2
Cc1cc(/C=C(\C#N)C(=O)NC2CC2)c(C)[nH]1	58*	-3	-4	5
O=C1Nc2ccccc2/C1=C/c1ccccc1Cl	59*	-2	-5	14
CCCCNc1c(-c2ccc(SC(C)CC)cc2)nc2cnccn12 (stereo not drawn)	48*	-2	2	x
O=C(CC1SCCNC1=O)Nc1cccc(Cl)c1 (stereo not drawn)	3	9	5	-14
Cc1cccc(NCc2nc3ccccc3n2C)c1	47*	5	7	-17
CCCC1Cc2c(sc3nc(SC)nc(N)c23)CO1 (stereo not drawn)	11	7	-1	x
CCCn1c(NC(=O)c2ccc(C)cc2)nc2ccccc21	49*	-5	3	-13
Cc1c(C(=O)Nc2ccccn2)oc2c(Cl)cccc12	74*	0	6	-23
N#Cc1cc(-c2ccccc2)oc1NC(=O)c1ccccc1	16	2	9	-5
CCn1c(SCC(=O)NCC2CCCO2)nnc1-c1ccc(Cl)cc1 (stereo not drawn)	2	6	4	3

Screening results from PubChem BioAssay.
